Screening data (PubChem)
Shown are actives, neighbours in structure and some others; about 6.8% of the full set was active somewhere.
HCV core dimer – blocks dimerization of HCV core protein; TR-FRET GST/Flag-core106 dimerization, 1536-well; inhibition, % at 5 µM; hit rate 0.33% among 300,000;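 active means inhibition above the mean of all tested compounds plus 3 SD, set per screening campaign, cut at about 45% in these data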
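test system = GST/Flag-tagged HCV core106 proteins | probe or stimulus = Eu donor and XL665 acceptor anti-tag antibodies | times = compound-protein-antibody incubation 4 h at 22.5 °C | signal = TR-FRET, excitation 340 nm, emission 617 and 671 nm | measure = percent inhibition of core106 dimerization signal | controls = wells lacking GST-core106 and wells with excess unlabelled core106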
HSF1 inhib – HSF1 inhibition | hit rate 0.77% among 300,000 | activity change, negative = inhibition, % at 7.5 µM (by protocol) | NIH3T3-HGL HSE-luciferase, MG132-induced, luminescence 8 h; active compounds read low;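 active means more than half of replicate wells show activity change below -50%, luminescence cut by over half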;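 further: luciferase reports HSF-1 transcriptional activity via heat shock element; 0% = median of DMSO wells and -100% = zero luminescence signal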
ALR inh – blocks human ALR sulfhydryl oxidase activity. P55789. purified ALR, DTT oxidation, H2O2 HRP-luminol luminescence. inhibition, % (concentration not given with the values). hit rate 3.8% among 290,000. AID 485317;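 active means mean replicate inhibition above about 79%, with every replicate also reaching it, limit read from the data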
Target sequence (P55789 whole entry, looked up): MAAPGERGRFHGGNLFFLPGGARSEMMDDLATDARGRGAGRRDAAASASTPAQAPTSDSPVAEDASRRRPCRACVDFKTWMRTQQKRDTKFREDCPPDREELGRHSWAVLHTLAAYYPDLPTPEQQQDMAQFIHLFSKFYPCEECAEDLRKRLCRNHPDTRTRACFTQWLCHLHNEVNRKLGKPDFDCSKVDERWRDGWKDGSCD
PHOSPHO1 inh – inhibitors of human PHOSPHO1 phosphatase; hit rate 1.1% among 290,000; AID 1565; recombinant PHOSPHO1, absorbance phosphatase assay; Q8TCT1; inhibition, % at 13.3 µM; in the data active means inhibition above about 60%
HSF1 activator – increases HSF-1 driven luciferase reporter signal | NIH3T3-HGL HSF-1 luciferase reporter, MG132, 8 h; 100% = twice DMSO control signal | activation, % at 9 µM | hit rate 1.7% among 300,000;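 active means mean replicate activation of at least 50% with a set share of replicates each reaching 50%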;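 further: 0% = median of the neutral control wells and 100% = twice that signal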
AI-2 QS mod – Vibrio harveyi AI-2 quorum sensing modulation; hit rate 0.4% among 300,000; activity change, % at 7.5 µM; Vibrio harveyi JMH597 AI-2 luminescence/OD600 ratio, 9 h; active compounds read low; strain lacks LuxN and CqsS sensors; 0 = neutral-control median; in the data active means activity change below about -75%, passing the limit was not always enough;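 further: luminescence divided by OD600 gain over 9 h not by final OD600 alone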
The depositor's hits bear a star; x = no result shown.

SMILES	HCV core dimer	HSF1 inhib	ALR inh	PHOSPHO1 inh	HSF1 activator	AI-2 QS mod
Cc1ccc(C2=NN(C(=S)Nc3ccccc3)C(c3ccco3)C2)cc1 (stereo unspecified)	-7	39	-2	-45	61*	-1
COc1ccc(OC)c(NC(=O)COC(=O)CC2CCCCC2)c1	x	x	-6	x	x	x
COc1ccccc1C(=O)NCCC(=O)N1CC(=O)Nc2ccccc21	-5	3	-10	12	-6	11
O=C(CSc1cccs1)Nc1ccc2ccccc2c1	-2	29	-11	42	57*	-62
C=CCOCCN(CCOCC=C)C1=NS(=O)(=O)c2ccccc21	-5	-92*	-4	22	-94	18
CSc1ccccc1OCc1cc(C(=O)N2CCc3[nH]cnc3C2c2ccccn2)no1 (stereo unspecified)	1	-2	2	56	3	14
Cc1ccccc1CN(c1ccc(C(=O)NCc2cccnc2)cc1)S(C)(=O)=O	-3	-6	96*	-6	-12	22
COCCn1c(-c2ccc(Cl)cc2)cnc1SCC(=O)NCc1cccs1	3	x	-1	74*	x	x
CC(=O)NC(CC(C)C)C(=O)NC(CO)C(=O)NC(CCC(=O)O)C(=O)NC(C)C(=O)NC(CC(C)C)C(N)=O (stereo unspecified)	1	1	0	x	7	21
CCN(CC)S(=O)(=O)c1cccc(NC(=O)/C=C/c2ccc([N+](=O)[O-])cc2)c1	7	14	-20	-5	70*	22
CC(C)=NOc1nc(N(C)C)nc(N(C)C)n1	-5	-2	-5	-5	8	-6
O=C(CSc1nc(O)c(C2CCCCC2)c(=O)[nH]1)Nc1ccc(F)cc1	-4	1	99*	26	-1	12
O=C(/C(=N/N=C/c1ccc(O)c(O)c1)c1ccccc1)c1ccccc1	-9	36	x	-1	90*	74
Cc1ccc(-c2cc(C(F)F)n3ncc(C(=O)Nc4c(C)nn(Cc5ccccc5Cl)c4C)c3n2)cc1	46*	-12	-5	16	10	18
Cn1ccnc1SCC(=O)NC1CCCC1	-1	-1	x	-19	-3	24
CCOC(=O)N1CCN(C(=O)CSc2ccc3nnc(CCNC(=O)c4ccccc4)n3n2)CC1	1	x	-15	-17	x	12
COc1cc2c(cc1OC)C1(NCC2)C(=O)Nc2ccccc21 (stereo unspecified)	1	-3	-14	-7	4	21
CCOC(=O)C1=C(C)NC(SCC(=O)Nc2nc(C)cs2)=C(C#N)C1c1cccs1 (stereo unspecified)	2	5	x	76*	1	24
COc1ccc(-c2n[nH]c(=S)n2CC(C)C)cc1	-14	2	88*	97*	-1	5
O=C(c1ccc(CS(=O)Cc2ccccc2Cl)o1)N1CCN(C2CCCCC2)CC1 (stereo unspecified)	5	-17	98*	24	-20	10
CC(C)c1cccc(C(C)C)c1NC(=S)Nc1cccc(Cl)c1	-2	-1	-2	-10	2	13
CC(=O)N/C(N)=N/c1nc(=O)c2ccccc2s1	-6	2	9	20	20	7
COc1ccc(-c2nc(CS(=O)CC(=O)NC3CCCCCC3)c(C)o2)cc1 (stereo unspecified)	9	19	98*	65*	-9	23
O=[N+]([O-])c1cc([N+](=O)[O-])c2cc3ccccc3nc2c1	-7	94	-19	33	139*	24
O=C(CCCSc1nc2ccccc2[nH]1)NCc1ccco1	-4	13	-2	18	68*	9
SMILES	HCV core dimer	HSF1 inhib	ALR inh	PHOSPHO1 inh	HSF1 activator	AI-2 QS mod
CCN(CC(=O)NCc1ccc(Cl)cc1)C(=O)C(C)Sc1ccccc1 (stereo unspecified)	3	5	-1	34	13	48
Cc1ccc(C)c(NC(=O)COC(=O)CC2c3ccccc3CCN2S(=O)(=O)c2ccc(F)cc2)c1 (stereo unspecified)	6	4	17	9	16	22
O=C(Nc1cc([N+](=O)[O-])ccc1F)C1CCN(S(=O)(=O)c2cccs2)CC1	x	x	0	x	x	x
Cn1c(SCC(=O)N2c3ccccc3Sc3ccc(Cl)cc32)nnc1-c1ccco1	2	x	-7	-13	x	x
NNC(=O)c1nn(-c2ccc(Cl)cc2)cc1O	-1	-70*	x	33	-72	23
C/C(=N/NC(=O)c1cc2ccccc2cc1O)c1ccco1	-19	95	13	14	93*	9
